In ChEMBL document CHEMBL1127533, “Presynaptic cholinergic modulators as potent cognition enhancers and analgesic drugs. 2. 2-Phenoxy-, 2-(phenylthio)-, and 2-(phenylamino)alkanoic acid esters” (J Med Chem, 1994) one finds ED50, Analgesic activity and Ki data, which are given here for 20 compounds.

As usually defined, the ED50 is the dose at which the effect has come halfway, by size or by number of responders. The term Ki denotes the equilibrium dissociation constant of an inhibitor or competing ligand from its target.

For experiment [1], the system named is Mus musculus. Nature of the experiment: Analgesic potency was evaluated as effective dose after subcutaneous administration. Format: functional. An outline of the steps: (§1)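 Mouse hot-plate assay after Woolfe, with the plate held at 52.5 ± 0.1 °C and a 45 s cutoff. Groups held 8–20 mice. Analgesic potency is expressed as the ED50.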
The species entered for experiment [2] is Mus musculus. Nature of the experiment: Analgesic activity in male albino Swiss-Webster mice in hotplate test. Format: functional. More on the design: unit not given here. The gist of the method: as §1
Experiment [3] deals with Muscarinic acetylcholine receptor. Briefly: The compound is evaluated for binding affinity against central muscarinic receptor by using [3H]- QNB as radioligand. Format: protein assay.
The species named for experiment [4] is Mus musculus. Briefly: Compound was evaluated for analgesic activity, in male albino Swiss-Webster mice with hotplate test and maximum level of analgesia reached is evaluated. It is filed as functional. An outline of the steps: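 Mouse hot-plate at 52.5 ± 0.1 °C with a 45 s cutoff. Each compound was given at its maximal nontoxic dose, defined as no visible behavioural change to blinded observers. Efficacy = (max reaction time − pretest)/(same for morphine-HCl 8 mg/kg sc) × 100.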

In experiment [5] the test system is Mus musculus. Briefly: Analgesic potency was evaluated as Effective Dose 50 after subcutaneous administration. Standard error given in parenthesis. It is filed as functional. To be noted: sc. The gist of the method: as §1
Where [6] appears, read: Mus musculus, sc, read-out: ED50.

Molecules are shown by their SMILES.

Take `CCC(Sc1ccccc1)C(=O)OC1CC2CCC(C1)N2C` (racemic): the ED50 in the experiment with Mus musculus [1] amounted to 18 mg/kg. The Analgesic activity in the experiment filed under Mus musculus [2] is given as 103. This compound also came in with a Ki in experiment [3] of 22.7 nM.
Take `CC(Oc1ccc(Cl)cc1)C(=O)OC1CC2CCC(C1)N2C.O=C(O)/C=C\C(=O)O` (racemic): the ED50 in the experiment on Mus musculus [1] (setting [6]) amounted to 32 mg/kg. The compound also returned an Analgesic activity in the experiment filed under Mus musculus [4] of 90.
On to `CC(Nc1ccc(Cl)cc1)C(=O)OC1CC2CCC(C1)N2C` (configuration not stated), for which the ED50 in the experiment with Mus musculus [1] (setting [6]) came to 31 mg/kg. Moreover, the Analgesic activity in the experiment listed under Mus musculus [2] is 33.
For the compound `CN1C2CCC1CC(OC(=O)CCOc1ccccc1)C2.O=C(O)/C=C\C(=O)O` (configuration not stated), the ED50 with Mus musculus [5] turned out to be 22 mg/kg. The Analgesic activity in the experiment filed under Mus musculus [4] is given as 28.
Take `CC(Sc1ccc(Br)cc1)C(=O)OC1CC2CCC(C1)N2C` (configuration not stated): the ED50 with Mus musculus [1] (setting [6]) was 35 mg/kg. Moreover, in the experiment listed under Mus musculus [2], the Analgesic activity was determined as 33.
The corresponding values for `CC[C@H](Oc1ccc(Cl)cc1)C(=O)OC1CC2CCC(C1)N2C` (some centres not stated) are 18 mg/kg and 56.
In the case of `CC(Oc1ccc(C(F)(F)F)cc1)C(=O)OC1CC2CCC(C1)N2C` (configuration not stated), the ED50 in the experiment with Mus musculus [1] (setting [6]) was 26 mg/kg. Moreover, the Analgesic activity in the experiment listed under Mus musculus [2] worked out at 44.
In the experiment on Mus musculus [1], `CC(Oc1ccc(Cl)cc1)C(=O)OC1CC2CCC(C1)N2C.O=C(O)/C=C\C(=O)O` (stereo in doubt; 12) gave an ED50 of 21 mg/kg. In the experiment listed under Mus musculus [2], the Analgesic activity is listed as 26.
Turning to `CC[C@@H](Sc1ccc(Cl)cc1)C(=O)OC1CC2CCC(C1)N2C` (some centres not stated), in the experiment with Mus musculus [1] (setting [6]), the ED50 was determined as 11 mg/kg. Also, in the experiment filed under Mus musculus [2], the Analgesic activity is 64.
The matching figures for `CC(Sc1ccccc1)C(=O)OC1CC2CCC(C1)N2C.O=C(O)/C=C\C(=O)O` (configuration not stated): 30 mg/kg and 62.
The corresponding values for `CCC(COC1CC2CCC(C1)N2C)Sc1ccc(Cl)cc1` (configuration not stated) are 39 mg/kg and 53.
The corresponding values for `CC(Sc1ccc(Cl)cc1)C(=O)OC1CC2CCC(C1)N2C.O=C(O)/C=C\C(=O)O` (racemic) are 19 mg/kg and 72.
For `CCC(Oc1ccccc1)C(=O)OC1CC2CCC(C1)N2C` (configuration not stated), the ED50 with Mus musculus [1] (setting [6]) worked out at 31 mg/kg. In addition, the Analgesic activity in the experiment filed under Mus musculus [2] was 35.
The corresponding values for `C[C@H](Oc1ccc(Cl)cc1)C(=O)OC1CC2CCC(C1)N2C` (some centres not stated) are 17 mg/kg and 37.
Take `CCC(Sc1ccccc1)C(=O)OC1CC2CCC(C1)N2C` (single isomer, unassigned; (+)): the ED50 in the experiment with Mus musculus [1] (setting [6]) was found to be 16 mg/kg. Besides, the Analgesic activity in the experiment listed under Mus musculus [2] stood at 86.
For the compound `CCN1C2CCC1CC(OC(=O)C(C)Oc1ccc(Cl)cc1)C2.O=C(O)/C=C\C(=O)O` (configuration not stated), the ED50 in the experiment with Mus musculus [1] (setting [6]) came to 42 mg/kg. The same compound came in with an Analgesic activity in the experiment filed under Mus musculus [2] of 42.
The corresponding values for `CCC(Oc1ccc(F)cc1)C(=O)OC1CC2CCC(C1)N2C` (configuration not stated) are 37 mg/kg and 94.
In the case of `CN1C2CCC1CC(OC(=O)C(C)(C)Oc1ccc(Cl)cc1)C2` (configuration not stated), the ED50 in the experiment on Mus musculus [1] (setting [6]) was determined as 23 mg/kg. In the experiment listed under Mus musculus [2], this compound displayed an Analgesic activity of 52.
For `CCC(Oc1ccc(Cl)cc1)C(=O)OC1CC2CCC(C1)N2C.O=C(O)/C=C\C(=O)O` (racemic), the ED50 in the experiment on Mus musculus [1] (setting [6]) was found to be 20 mg/kg. In the experiment filed under Mus musculus [2], the Analgesic activity is reported as 99. In experiment [3], this compound registered a Ki of 174 nM.
In the case of `CC(COC1CC2CCC(C1)N2C)Oc1ccc(Cl)cc1` (configuration not stated), the ED50 in the experiment with Mus musculus [1] (setting [6]) was 44 mg/kg. Moreover, the Analgesic activity in the experiment filed under Mus musculus [2] was 64.
